In ChEMBL document CHEMBL2346548, “Design, synthesis, and structure-activity relationship studies of tryptanthrins as antitubercular agents” (J Nat Prod, 2013):
Values after ≈ are worked out from the molar mass of the structure shown.

Tests used:
[1] = Tmax in C57BL/6 mouse at 40 mg/kg, po; format: ADME, organism-based; design: dose 40 mg/kg, route oral; conditions: in vivo
Outline: (§1)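 Female C57BL/6 mice, single 40 mg/kg oral gavage; three mice per time point; plasma at 30 min to 24 h, LC-MS; noncompartmental parameters reported as means.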

[2] = Permeability across basolateral to apical side in human Caco2 cells incubated for 1 hr at 37 degC by HPLC-MS/MS method; format: ADME, cell-based; conditions: Caco-2
[3] = Solubility in simulated intestinal fluid at pH 7.6 by HPLC method; format: physicochemical
Outline: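 Simulated intestinal fluid medium; each analogue 200 μM final in 2% DMSO, shaken 24 h at room temperature, then HPLC with photodiode array read at 230 nm; duplicate, means given.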

[4] = Metabolic stability in human liver microsomes assessed as parent compound remaining at 1 uM incubated for 1 hr by HPLC-MS/MS method; format: ADME, Microsome; conditions: read-out: Stability
Outline: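 Pooled mixed-gender human liver microsomes (0.3 mg/mL protein), 1 μM compound with NADP-regenerating system in phosphate buffer pH 7.4, 1 h at 37 °C; parent measured at start and end by HPLC-MS/MS; duplicate means.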

[5] = Protein binding in human plasma at 10 uM incubated for 8 hrs at 37 degC by equilibrium dialysis method; format: ADME, cell-free; conditions: read-out: PPB (converted)
Outline: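 Equilibrium dialysis: 10 μM compound in 1% DMSO in human plasma vs 0.05 M phosphate buffer pH 7.5 across 12–14 K cutoff membrane, at least 8 h at 37 °C; HPLC-photodiode detection at 230 nm; duplicate means.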

Vero = assay: Cytotoxicity against african green monkey Vero cells; format: cell-based, Chlorocebus sabaeus; conditions: Chlorocebus sabaeus, Vero; read-out: IC50
[6] = system: Mycobacterium tuberculosis; assay: Antitubercular activity against Mycobacterium tuberculosis H37Rv incubated at 37 degC for 7 days by microplate alamar blue assay; format: functional; conditions: Mycobacterium tuberculosis, H37Rv, 168 h
Outline: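 Mtb H37Rv was grown in 7H9 broth with glycerol, Casitone, 10% OADC and 0.05% Tween 80 to OD600 0.4. Compounds were 2-fold serially diluted from DMSO stocks in 7H9, and wells were inoculated at 2 × 10⁵ CFU/mL. After 7 days at 37 °C, Alamar Blue was added and read after a further 24 h. MIC was the lowest concentration preventing the blue-to-pink change.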

[7] = Permeability across apical to basolateral side in human Caco2 cells incubated for 1 hr at 37 degC by HPLC-MS/MS method; format: ADME, cell-based; conditions: Caco-2
Outline: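 TC7 (Caco-2 subclone) monolayer; 10 μM compound in 1% DMSO in HBSS-MES pH 6.5 on apical donor side, basolateral receiver pH 7.4; shaken 1 h at 37 °C; receiver sampled, HPLC-MS/MS; duplicate means.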

[8] = AUC (0 to infinity) in C57BL/6 mouse at 40 mg/kg, po; format: ADME, organism-based; design: dose 40 mg/kg, route oral, time infinity; conditions: plasma
[9] = system: Mycobacterium tuberculosis; assay: Antitubercular activity against Mycobacterium tuberculosis H37Rv incubated at 37 degC for 14 days in presence of 40% human serum by microplate alamar blue assay; format: functional; conditions: 336 h
Outline: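 This is the MABA run in 7H9 broth containing 40% human serum. Compounds were 2-fold serially diluted, and wells were inoculated with H37Rv at 2 × 10⁵ CFU/mL. Incubation was at 37 °C for 14 days, then Alamar Blue was added. MIC was the lowest concentration preventing the blue-to-pink colour change.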

[10] = Oral bioavailability in Sprague-Dawley rat at 20 mg/kg; format: ADME, organism-based; conditions: in vivo
[11] = Tmax in Sprague-Dawley rat at 20 mg/kg, po; format: ADME, organism-based; design: dose 20 mg/kg, route oral; conditions: in vivo
[12] = Solubility in simulated gastric fluid at pH 1.5 by HPLC method; format: physicochemical
Outline: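 Compound at 200 μM final in 2% DMSO in simulated gastric fluid, shaken 24 h at room temperature; HPLC-photodiode array detection at 230 nm; duplicate means.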

[13] = Half life in Sprague-Dawley rat at 20 mg/kg, po; format: ADME, organism-based; design: dose 20 mg/kg, route oral; conditions: in vivo
[14] = Clearance in Sprague-Dawley rat at 5 mg/kg, iv; format: ADME, organism-based; design: dose 5 mg/kg, route intravenous; conditions: in vivo
Outline: (§2)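 Male Sprague-Dawley rats (n = 3), single 5 mg/kg iv dose as solution in PEG300/DMSO 50:50; plasma sampled 0.083–24 h, LC-MS bioanalysis; noncompartmental analysis, means.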

[15] = Cmax in C57BL/6 mouse at 40 mg/kg, po; format: ADME, organism-based; design: dose 40 mg/kg, route oral; conditions: in vivo; outline: as §1
[16] = system: Mycobacterium tuberculosis; assay: Antitubercular activity against non-replicating Mycobacterium tuberculosis H37Rv incubated for 10 days by LORA method; format: functional; conditions: 240 h
Outline: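 H37Rv carrying pFCA-luxAB was adapted to low oxygen by gradual self-depletion in a sealed, slowly stirred flask. It was then exposed to compounds for 10 days under anaerobic conditions. Cultures recovered for 28 h in ambient oxygen before n-decanal substrate was added and luminescence read. MIC was the lowest concentration giving a 90% reduction in luminescence versus untreated controls.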

[17] = Efflux ratio in human Caco2 cells incubated for 1 hr at 37 degC by HPLC-MS/MS method; format: ADME, cell-based; conditions: Caco-2
[18] = Elimination half life in Sprague-Dawley rat at 5 mg/kg, iv; format: ADME, organism-based; design: dose 5 mg/kg, route intravenous; conditions: in vivo, read-out: beta t1/2 (converted); outline: as §2
[19] = Aqueous solubility in PBS buffer at pH 7.4 by HPLC method; format: physicochemical; conditions: PBS buffer, read-out: solubility
Outline: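 Compound at 200 μM final in 2% DMSO in PBS pH 7.4, shaken 24 h at room temperature; quantified by HPLC with photodiode array detection at 230 nm; duplicate, mean reported.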

[20] = Cmax in Sprague-Dawley rat at 20 mg/kg, po; format: ADME, organism-based; design: dose 20 mg/kg, route oral; conditions: in vivo
[21] = Volume of distribution in Sprague-Dawley rat at 5 mg/kg, iv; format: ADME, organism-based; design: dose 5 mg/kg, route intravenous; conditions: in vivo; outline: as §2
[22] = AUC (0 to infinity) in Sprague-Dawley rat at 20 mg/kg, po; format: ADME, organism-based; design: time infinity, dose 20 mg/kg, route oral; conditions: plasma
[23] = AUC (0 to infinity) in Sprague-Dawley rat at 5 mg/kg, iv; format: ADME, organism-based; design: time infinity, dose 5 mg/kg, route intravenous; conditions: plasma
[24] = Tmax in C57BL/6 mouse at 40 mg/kg, po formulated in 30% HP-beta-CD; format: ADME, organism-based; design: dose 40 mg/kg, route oral; conditions: in vivo; outline: as §1
[25] = system: Mycobacterium tuberculosis; assay: Antitubercular activity against Mycobacterium tuberculosis Erdman ATCC 35801 infected in C57BL/6 mouse assessed as viable bacterial load in spleen at 200 mg/kg twice daily through gavage 5 days per week for 4 weeks starting on 10th day post-infection (reference value: 4.79 +/- 0.21 log10CFU/spleen); format: functional
Salmonella typhimurium [26] = assay: Mutagenicity in Salmonella typhimurium TA100 assessed as mean revertant colonies at 0.25 to 240 ug/well in presence of rat liver S9 fraction; format: toxicity, organism-based; conditions: salmonella enterica subsp. enterica serovar typhimurium
Outline: (§3)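 MicroAmes: strains preincubated with or without Aroclor-induced rat liver S9, duplicate wells, six concentrations 0.25–250 μg equivalents/well; DMSO vehicle, 4-nitroquinoline-N-oxide (−S9) and 2-aminoanthracene (+S9) positive controls; revertant colonies counted; cytotoxicity noted as reduced revertants or background lawn; precipitation recorded.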

Salmonella typhimurium [27] = assay: Mutagenicity in Salmonella typhimurium TA98 assessed as mean revertant colonies at 0.25 to 240 ug/well in absence of rat liver S9 fraction; format: toxicity, organism-based; conditions: salmonella enterica subsp. enterica serovar typhimurium; outline: as §3
[28] = system: Mycobacterium tuberculosis; assay: Antitubercular activity against Mycobacterium tuberculosis Erdman ATCC 35801 infected in C57BL/6 mouse assessed as viable bacterial load in lung at 200 mg/kg/day through gavage 5 days per week for 4 weeks starting on 10th day post-infection (reference value: 6.49 +/- 0.10 log10CFU/lung); format: functional
Salmonella typhimurium [29] = assay: Mutagenicity in Salmonella typhimurium TA100 assessed as mean revertant colonies at 0.25 to 240 ug/well in absence of rat liver S9 fraction; format: toxicity, organism-based; conditions: salmonella enterica subsp. enterica serovar typhimurium; outline: as §3
[30] = Cmax in C57BL/6 mouse at 40 mg/kg, po formulated in 0.5% methylcellulose; format: ADME, organism-based; design: dose 40 mg/kg, route oral; conditions: in vivo; outline: as §1
Salmonella typhimurium [31] = assay: Mutagenicity in Salmonella typhimurium TA98 assessed as mean revertant colonies at 0.25 to 240 ug/well in presence of rat liver S9 fraction; format: toxicity, organism-based; conditions: salmonella enterica subsp. enterica serovar typhimurium; outline: as §3
Salmonella typhimurium [32] = assay: Toxicity in Salmonella typhimurium TA100 assessed as compound level per well causing cytotoxicity at 0.25 to 240 ug/well in absence of rat liver S9 fraction; format: organism-based; conditions: salmonella enterica subsp. enterica serovar typhimurium; outline: as §3
[33] = Tmax in C57BL/6 mouse at 40 mg/kg, po formulated in 0.5% methylcellulose; format: ADME, organism-based; design: dose 40 mg/kg, route oral; conditions: in vivo; outline: as §1
[34] = AUC (0 to infinity) in C57BL/6 mouse at 40 mg/kg, po formulated in 30% HP-beta-CD; format: ADME, organism-based; design: time infinity, dose 40 mg/kg, route oral; conditions: plasma
[35] = system: Mycobacterium tuberculosis; assay: Antitubercular activity against Mycobacterium tuberculosis Erdman ATCC 35801 infected in C57BL/6 mouse assessed as viable bacterial load in lung at 200 mg/kg twice daily through gavage 5 days per week for 4 weeks starting on 10th day post-infection (reference value: 6.49 +/- 0.10 log10CFU/lung); format: functional
[36] = Cmax in C57BL/6 mouse at 40 mg/kg, po formulated in 30% HP-beta-CD; format: ADME, organism-based; design: dose 40 mg/kg, route oral; conditions: in vivo; outline: as §1
Salmonella typhimurium [37] = assay: Toxicity in Salmonella typhimurium TA100 assessed as compound level per well causing cytotoxicity at 0.25 to 240 ug/well in presence of rat liver S9 fraction; format: organism-based; conditions: salmonella enterica subsp. enterica serovar typhimurium; outline: as §3
[38] = Half life in C57BL/6 mouse at 40 mg/kg, po formulated in 0.5% methylcellulose; format: ADME, organism-based; design: dose 40 mg/kg, route oral; conditions: in vivo; outline: as §1
[39] = system: Mycobacterium tuberculosis; assay: Antitubercular activity against Mycobacterium tuberculosis Erdman ATCC 35801 infected in C57BL/6 mouse assessed as viable bacterial load in spleen at 200 mg/kg/day through gavage 5 days per week for 4 weeks starting on 10th day post-infection (reference value: 4.79 +/- 0.21 log10CFU/spleen); format: functional
[40] = AUC (0 to infinity) in C57BL/6 mouse at 40 mg/kg, po formulated in 0.5% methylcellulose; format: ADME, organism-based; design: dose 40 mg/kg, route oral, time infinity; conditions: in vivo

SMILES	Papp B→A at 1 h [2]	solubility [3]	remaining at 1 h, 1 µM [4]	fraction unbound at 8 h, 10 µM [5]	IC50 (Vero)	MIC [6]	Papp A→B at 1 h [7]	MIC [9]	bioavailability [10]	Tmax [11]	solubility [12]	half-life [13]	clearance [14]	MIC90 [16]	efflux ratio at 1 h [17]	half-life [18]	solubility [19]	Cmax [20]	Vd [21]	AUC(0-inf) [22]	further results
O=C1c2cc(C(=O)N3CCCCC3)ccc2-n2c1nc1ccccc1c2=O	26 ×10⁻⁶ cm/s	27.5 µM (≈ 9.88 µg/mL)	105%	0.011	> 10 µg/mL	0.25 µg/mL (≈ 0.696 µM)	59.9 ×10⁻⁶ cm/s	2 µg/mL	3.16%	1 h	10.2 µM (≈ 3.67 µg/mL)	7.34 h	81 mL/min/kg	> 10 µg/mL	> 1	0.88 h	16.3 µM (≈ 5.86 µg/mL)	30 ng/mL	6.21 L/kg	140 ng·h/mL	Tmax [1]: 2 h; AUC(0-inf) [8]: 1300 ng·h/mL; Cmax [15]: 112 ng/mL; AUC(0-inf) [23]: 1070 ng·h/mL
O=C1c2ccccc2-n2c1nc1c(c2=O)CCCC1	52.4 ×10⁻⁶ cm/s	73.4 µM (≈ 18.5 µg/mL)	18%	0.043	8.7 µg/mL (≈ 34.5 µM)	0.5 µg/mL (≈ 1.98 µM)	85.4 ×10⁻⁶ cm/s	1 µg/mL	30.1%	4.67 h	53 µM (≈ 13.4 µg/mL)	6.29 h	5.67 mL/min/kg	10.5 µg/mL (≈ 41.6 µM)	> 1	3.98 h	54.9 µM (≈ 13.8 µg/mL)	2030 ng/mL	1.62 L/kg	19900 ng·h/mL	Tmax [24]: 0.5 h; log10cfu [25]: 4.89; Activity (Salmonella typhimurium [26]): Non-toxic; Activity (Salmonella typhimurium [27]): Non-toxic; log10cfu [28]: 6.5; Activity (Salmonella typhimurium [29]): Non-toxic; Cmax [30]: 1930 ng/mL; Activity (Salmonella typhimurium [31]): Non-toxic; Activity (Salmonella typhimurium [32]): >= 25 ug; Tmax [33]: 1.5 h; AUC(0-inf) [34]: 2570 ng·h/mL; log10cfu [35]: 6.6; Cmax [36]: 2260 ng/mL; Activity (Salmonella typhimurium [37]): >= 25 ug; half-life [38]: 4.99 h; log10cfu [39]: 4.88; AUC(0-inf) [40]: 5280 ng·h/mL; AUC(0-inf) [23]: 16500 ng·h/mL
